MrgX1 agonist: agonists of human MrgX1 receptor | MrgX1-HEK293 cells, Fluo-4 calcium fluorescence, agonist mode; hits give high values | Q96LB2 | 310,000 tested, 0.44% active | B-score at 10 µM | AID 588627;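 active = calcium response B-score plate-corrected fluorescence ratio at least 3 library SD, with starting fluorescence B-score inside 5 SD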
Target sequence (Q96LB2 whole entry, looked up): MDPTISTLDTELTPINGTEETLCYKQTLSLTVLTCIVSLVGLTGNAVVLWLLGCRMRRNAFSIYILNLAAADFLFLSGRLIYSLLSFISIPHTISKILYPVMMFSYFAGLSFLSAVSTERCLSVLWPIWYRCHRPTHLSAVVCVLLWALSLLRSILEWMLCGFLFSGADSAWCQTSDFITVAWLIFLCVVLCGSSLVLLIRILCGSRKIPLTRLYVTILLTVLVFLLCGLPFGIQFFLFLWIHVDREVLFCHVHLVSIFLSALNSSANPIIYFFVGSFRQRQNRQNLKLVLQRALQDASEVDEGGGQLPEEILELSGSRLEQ
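System: HEK293 cells stably expressing human MrgX1 receptor; Dosing: test compound in the initial addition of three; Schedule: overnight plating, then 30 min 37 °C plus 30 min room-temperature dye loading; Detection: kinetic calcium dye fluorescence, Fluo-4 NW; Controls: per-plate positive and negative controls for Z′ factor.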
RGS4 pot: RGS4 potentiation or activation; B-score at 10 µM; HEK293 M3R/inducible RGS4, carbachol calcium flux Fluo4; hits give low values; 310,000 tested, 0.92% active; AID 463111;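 active = B-score of the integrated calcium signal more than 4 SD below the library mean, with starting fluorescence not abnormally high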;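 note: negative B-score means reduced calcium response which marks RGS4 activation or potentiation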
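Material: M3R-expressing HEK293 line, RGS4 induced by doxycycline | Schedule: Overnight RGS4 induction, 30 min dye load 37 °C, 20 min compound RT | Measured by: Fluo4 fluorescence kinetic imaging of calcium | Read-out: Integrated calcium ratio converted to B score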
RGS4 block: human RGS4 inhibition; HEK293 M3R/RGS4 inducible, Fluo-4 calcium flux; hits give high values; triggered by carbachol at its EC20; B-score at 10 µM; 310,000 tested, 0.45% active;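 active = B-score, a plate-corrected calcium signal, over three deviations above library mean, with baseline fluorescence within five deviations of library mean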;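 note: RGS4 expression induced by doxycycline in cells with stable M3 receptor; B-score is computed from the integrated fluorescence ratio over baseline after carbachol; higher B-score means a larger calcium signal and so more RGS4 inhibition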
Target sequence (P49798 whole entry, looked up): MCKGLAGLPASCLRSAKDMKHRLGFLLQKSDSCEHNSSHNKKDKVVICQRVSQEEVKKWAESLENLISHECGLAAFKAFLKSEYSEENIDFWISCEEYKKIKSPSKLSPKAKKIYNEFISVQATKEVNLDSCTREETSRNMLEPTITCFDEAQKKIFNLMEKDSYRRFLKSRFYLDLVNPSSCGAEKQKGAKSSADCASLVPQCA
Lipid droplet: hepatic lipid droplet formation modulation; AID 1656; inhibition, % at 6.5 µM; 240,000 tested, 0.4% active; AML12 mouse hepatocytes, oleate lipid droplets, BODIPY imaging;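 active = lipid droplet intensity inhibited by at least 50%, with more than 500 cells counted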
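Test system: AML12 mouse liver cells; schedule: overnight exposure; technique: high-content imaging of BODIPY-stained droplets and DAPI nuclei; read-out: % inhibition of corrected integrated BODIPY droplet signal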
MrgX1 PAM: human MrgX1 positive allosteric modulation, primary screen; Q96LB2; MrgX1-HEK293, Fluo-4 calcium flux, FDSS; hits give high values; B-score at 10 µM; 310,000 tested, 0.63% active;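 active = plate-corrected calcium response at least 3 library SD above typical, normal starting fluorescence, not activating the receptor alone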;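 note: compound read alongside a low EC10 to EC30 dose of BAM8-22 agonist; peak minus trough fluorescence over baseline measured at the second addition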
MrgX1 antag: human MrgX1 receptor antagonism, primary screen | 310,000 tested, 1.3% active | AID 588676 | B-score at 10 µM | Q96LB2 | MRGX1-HEK293 calcium flux, Fluo-4, BAM8-22 antagonism; hits give low values;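 active = calcium-response B-score plate-corrected more than 3 library SD below zero, starting fluorescence within 5 deviations, no agonist response on first addition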;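 note: peak minus trough fluorescence over baseline after final BAM8-22 challenge near maximal dose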
MrgX1 allo conf: human MrgX1 positive allosteric modulation, re-confirmation | AID 602413 | 1,200 tested, 13% active | activation (ratio percentage), % at 10 µM | MrgX1-HEK293, Fluo-4 calcium fluorescence, FDSS | shares compounds with MrgX1 PAM;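 active = ratio at least 3 SD above the weak peptide control, stable starting fluorescence, no direct agonism earlier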;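 note: compound followed by low BAM8-22 agonist challenge near EC20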
HEK293 Ca flux: counter-screen for MrgX1 antagonists: effect in parental HEK293 cells. shares compounds with MrgX1 antag. fluorescence ratio F(max-min)/F0 at 10 µM. 4,000 tested, 2% active. AID 624111. Fluo-4 calcium fluorescence, FDSS;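 active = duplicate-averaged calcium fluorescence ratio at least three times the standard deviation of buffer wells, a nonspecific response in parental cells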
HEK293 Ca counter: MrgX1 allosteric activator counter-screen hit in parental HEK293 cells. 4,000 tested, 0.4% active. shares compounds with MrgX1 antag. parental HEK293 calcium flux, Fluo-4 fluorescence ratio; hits give high values. fluorescence ratio F(max-min)/F0 at 10 µM;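 active = calcium fluorescence ratio, averaged over duplicates, at least 3 SD of the buffer-well ratio, meaning a nonspecific response in receptor-free cells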;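 note: untransfected parental HEK293 lacking MrgX1 used as counterscreen for MrgX1 allosteric activators; fluorescence change taken during the second addition on a kinetic imager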
HEK293 Ca cntr2: activity in parental HEK293 cells lacking MrgX1 receptor | shares compounds with MrgX1 antag | Fluo-4 calcium fluorescence (FDSS); hits give high values | fluorescence ratio F(max-min)/F0 at 10 µM | 4,000 tested, 8.7% active | AID 624115;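 active = calcium fluorescence ratio at least three times the spread of buffer wells, meaning a non-specific response in parental cells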
A number is an active result. An excerpt weighted towards active compounds, which were near 3.8% of everything screened.

What do the screens show for `Cc1ccc(NC(=O)CCCCCN2C(=O)[C@@H]3Cc4ccccc4CN3C2=O)c(C)c1`?
MrgX1 agonist: inactive; RGS4 pot: inactive; RGS4 block: inactive; Lipid droplet: inactive; MrgX1 PAM: inactive; MrgX1 antag: inactive

How did O=C(NCCC1=CCCCC1)C1CCN(S(=O)(=O)c2ccc(Br)s2)CC1 do in these assays?
MrgX1 agonist: inactive; RGS4 pot: inactive; RGS4 block: inactive; Lipid droplet: inactive; MrgX1 PAM: inactive; MrgX1 antag: inactive

Results for CSc1ccccc1NC(=O)c1ccccc1N(C)S(C)(=O)=O ?
MrgX1 agonist: inactive; RGS4 pot: inactive; RGS4 block: inactive; Lipid droplet: inactive; MrgX1 PAM: 8.17; MrgX1 antag: inactive; MrgX1 allo conf: 10.0%; HEK293 Ca flux: inactive; HEK293 Ca counter: inactive; HEK293 Ca cntr2: inactive

How did O=S(=O)(NC(=S)NC1CCCCC1)c1ccc(Cl)cc1 do in these assays?
MrgX1 agonist: inactive; RGS4 pot: inactive; RGS4 block: inactive; Lipid droplet: inactive; MrgX1 PAM: 17; MrgX1 antag: inactive; MrgX1 allo conf: 23%; HEK293 Ca flux: inactive; HEK293 Ca counter: inactive; HEK293 Ca cntr2: inactive

What do the screens show for `COc1ccc(OC)c(N(CC(=O)N2CCN(c3cc(Cl)ccc3C)CC2)S(C)(=O)=O)c1`?
MrgX1 agonist: inactive; RGS4 pot: inactive; RGS4 block: inactive; Lipid droplet: inactive; MrgX1 PAM: 28.7; MrgX1 antag: inactive; MrgX1 allo conf: 93.1%; HEK293 Ca flux: inactive; HEK293 Ca counter: inactive; HEK293 Ca cntr2: 54.4

Results for CS(=O)(=O)N(CC(=O)N1CCN(c2ccc(F)cc2)CC1)c1ccc(F)c(Cl)c1 ?
MrgX1 agonist: inactive; RGS4 pot: inactive; RGS4 block: inactive; Lipid droplet: inactive; MrgX1 PAM: 6.82; MrgX1 antag: inactive; MrgX1 allo conf: inactive; HEK293 Ca flux: inactive; HEK293 Ca counter: inactive; HEK293 Ca cntr2: inactive

How did COc1ccc(OC)c(NCc2nnc(-c3ccccc3)o2)c1 do in these assays?
MrgX1 agonist: inactive; RGS4 pot: inactive; RGS4 block: inactive; MrgX1 PAM: inactive; MrgX1 antag: inactive

How did CCCCOCCCN1CC(=O)N2C(C)c3[nH]c4ccccc4c3C[C@H]2C1=O (stereo partly drawn) do in these assays?
MrgX1 agonist: inactive; RGS4 pot: inactive; RGS4 block: inactive; Lipid droplet: inactive; MrgX1 PAM: 7.47; MrgX1 antag: inactive; MrgX1 allo conf: inactive; HEK293 Ca flux: inactive; HEK293 Ca counter: inactive; HEK293 Ca cntr2: inactive

What do the screens show for `COc1ccc(NC(=O)c2nc[nH]c2C(=O)N2CCC(C)CC2)cc1`?
MrgX1 agonist: inactive; RGS4 pot: inactive; RGS4 block: inactive; Lipid droplet: inactive; MrgX1 PAM: 8.16; MrgX1 antag: inactive; MrgX1 allo conf: inactive; HEK293 Ca flux: inactive; HEK293 Ca counter: inactive; HEK293 Ca cntr2: inactive

How did O=C(NCCCNC(=O)c1ccccc1F)c1ccco1 do in these assays?
MrgX1 agonist: inactive; RGS4 pot: inactive; RGS4 block: inactive; Lipid droplet: inactive; MrgX1 PAM: inactive; MrgX1 antag: inactive

Results for Cc1nc(Nc2cccc(C(C)O)c2)c2nnn(Cc3ccccc3F)c2n1 (stereo not drawn) ?
MrgX1 agonist: inactive; RGS4 pot: inactive; RGS4 block: inactive; Lipid droplet: inactive; MrgX1 PAM: inactive; MrgX1 antag: inactive

How did Cc1sc2ncnc(N3CCC(C)CC3)c2c1C do in these assays?
MrgX1 agonist: inactive; RGS4 pot: inactive; RGS4 block: inactive; Lipid droplet: inactive; MrgX1 PAM: 17.7; MrgX1 antag: inactive; MrgX1 allo conf: 4.3%; HEK293 Ca flux: inactive; HEK293 Ca counter: inactive; HEK293 Ca cntr2: inactive

What do the screens show for `O=C(COc1ccccc1)N1CCN=C1SCc1ccc(F)cc1`?
MrgX1 agonist: inactive; RGS4 pot: inactive; RGS4 block: inactive; Lipid droplet: inactive; MrgX1 PAM: 8.59; MrgX1 antag: inactive; MrgX1 allo conf: inactive; HEK293 Ca flux: inactive; HEK293 Ca counter: inactive; HEK293 Ca cntr2: inactive

What do the screens show for `CCN1CCN(C(=O)CCc2nnc3ccc(N4CCN(c5cccc(OC)c5)CC4)nn23)CC1`?
MrgX1 agonist: inactive; RGS4 pot: inactive; RGS4 block: inactive; Lipid droplet: inactive; MrgX1 PAM: inactive; MrgX1 antag: inactive

Results for Cc1nnc(Sc2c(N)n(C)c(=O)n(C)c2=O)s1 ?
MrgX1 agonist: inactive; RGS4 pot: inactive; RGS4 block: inactive; Lipid droplet: inactive; MrgX1 PAM: 11; MrgX1 antag: inactive; MrgX1 allo conf: inactive; HEK293 Ca flux: inactive; HEK293 Ca counter: inactive; HEK293 Ca cntr2: inactive

What do the screens show for `CCCCOc1ccccc1NC(=O)CSc1nnnn1C(C)(C)C`?
MrgX1 agonist: inactive; RGS4 pot: inactive; RGS4 block: inactive; MrgX1 PAM: 22; MrgX1 antag: inactive; MrgX1 allo conf: inactive; HEK293 Ca flux: inactive; HEK293 Ca counter: inactive; HEK293 Ca cntr2: inactive

What do the screens show for `CN(C)S(=O)(=O)c1ccc(Cl)c(NC(=O)COC(=O)CN2C(=O)C3CCCCC3C2=O)c1` (stereo not drawn)?
MrgX1 agonist: inactive; RGS4 pot: inactive; RGS4 block: inactive; Lipid droplet: inactive; MrgX1 PAM: 8.99; MrgX1 antag: inactive; MrgX1 allo conf: inactive; HEK293 Ca flux: inactive; HEK293 Ca counter: inactive; HEK293 Ca cntr2: inactive

Results for OCC1(CCc2ccccc2)CCN(C/C=C/c2ccccc2)CC1 ?
MrgX1 agonist: inactive; RGS4 pot: inactive; RGS4 block: inactive; Lipid droplet: inactive; MrgX1 PAM: inactive; MrgX1 antag: inactive

What do the screens show for `C=C[C@@]1(C)CC(=O)[C@]2(O)[C@@]3(C)[C@@H](O)CCC(C)(C)[C@@H]3[C@H](OC(C)=O)[C@H](O)[C@@]2(C)O1`?
MrgX1 agonist: inactive; RGS4 pot: inactive; RGS4 block: inactive; MrgX1 PAM: 7.72; MrgX1 antag: inactive; MrgX1 allo conf: inactive; HEK293 Ca flux: inactive; HEK293 Ca counter: inactive; HEK293 Ca cntr2: inactive

Results for O=[N+]([O-])c1ccc(C23CC4CC(CC(O)(C4)C2)C3)cc1 ?
MrgX1 agonist: inactive; RGS4 pot: inactive; RGS4 block: inactive; Lipid droplet: inactive; MrgX1 PAM: inactive; MrgX1 antag: inactive

What do the screens show for `CC(=O)Nc1ccc(-n2c(=O)c3ccccc3c3ccccc3c2=O)cc1`?
MrgX1 agonist: inactive; RGS4 pot: inactive; RGS4 block: inactive; Lipid droplet: inactive; MrgX1 PAM: inactive; MrgX1 antag: inactive

High-throughput results as filed in PubChem BioAssay.
